Data published in PubChem BioAssay AID1885 (Broad Institute, 2009).
About 4,400 (1.5%) of roughly 300,000 compounds were called active.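 Rule for the calls: active = mean inhibition across valid replicates above about 55% (limit read from the data); inconclusive = mean below that limit but half or more replicates reach it; inactive = mean below it, under half of replicates reach it.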 The entries come from a sample that favours actives as a whole.

Assay: Trypanosoma cruzi replication blockers in host cells – luminescence, NIH3T3 host cells, primary screen (AID 1885);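 note: signal also drops with host cell toxicity which is not excluded here; 0% = plate median of DMSO wells and 100% = zero luminescence signal; higher percent means less beta-gal luminescence so fewer parasites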
Conditions: T. cruzi beta-gal in NIH3T3, luminescence, 90 h; stronger effect = higher value; concentration not given here
Outline: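 Assay system: NIH/3T3 fibroblasts plus reporter T. cruzi. Amount: NIH/3T3 cells, 5,000 per well. Buffer or medium: DMEM, 2% fetal bovine serum. Doses: compound pinned at 50 nL/well, DMSO. Schedule: ≥90 h infection period, 3 h prior cell attachment. Signal: luminescent β-galactosidase signal after 60 min lysis. Read-out: parasite load inhibition, %.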

**Q.** Which inhibition does the source give for `O=C(Nc1cc(Cl)ccc1N1CCOCC1)c1ccc(N2CCCC2=O)cc1` here?
**A.** -1.5% (inactive)

**Q.** With `CC(Oc1ccccc1[N+](=O)[O-])C(=O)N/N=C/c1ccoc1` (stereo unspecified) as the compound, how does the inhibition read?
**A.** -8.31% (inactive)

**Q.** Which inhibition does the source give for `COCCn1cnc2c1c(=O)n(Cc1ccc(Br)cc1)c(=O)n2Cc1ccccc1` here?
**A.** 19.6% (inactive)

**Q.** Which inhibition does the source give for `COc1ccccc1C(=O)NC(=O)COC(=O)C1CC1` here?
**A.** 5.64% (inactive)

**Q.** Which inhibition does the source give for `Cc1cc(Nc2ccc(Br)cc2)nc2ccccc12` here?
**A.** 32.6% (inactive)

**Q.** Which inhibition does the source give for `CC1(c2ccccc2)CC(C)(C)N(C(=O)c2cc([N+](=O)[O-])cc([N+](=O)[O-])c2)c2ccccc21` (stereo unspecified) here?
**A.** 62.7% (active)

**Q.** With `Cn1ccc(=Nc2ccc(NC(=O)c3ccc(N=c4ccn(C)c5ccc([N+](=O)[O-])cc45)cc3)cc2)cc1` as the compound, how does the inhibition read?
**A.** 33.3% (inactive)

**Q.** With `CCOc1cc(NC(=O)c2ccccc2C(=O)O)c(OCC)cc1NC(=O)c1ccccc1F` as the compound, how does the inhibition read?
**A.** 60.5% (active)

**Q.** Which inhibition does the source give for `CCn1c(-c2cc(OC)ccc2OC)csc1=Nc1c(C)n(C)n(-c2ccccc2)c1=O` here?
**A.** 13.7% (inactive)

**Q.** With `Cc1ccccc1Nc1nc(N)nc(CSc2ccccc2)n1` as the compound, how does the inhibition read?
**A.** 4.95% (inactive)

**Q.** Which inhibition does the source give for `Cc1cc(-n2nc(C)cc2C)n2nc(C)c(-c3ccccc3)c2n1` here?
**A.** 14.4% (inactive)

**Q.** With `CC(C)c1cc(C(N)=O)c(NC(=O)c2cccc(COc3ccc(Br)cc3)c2)s1` as the compound, how does the inhibition read?
**A.** 60.2% (active)

**Q.** With `O=C(N/N=C/c1cccc([N+](=O)[O-])c1)c1ccncc1` as the compound, how does the inhibition read?
**A.** -13.8% (inactive)

**Q.** With `COc1ccc2nc(N3CCN(C(=O)c4ccc([N+](=O)[O-])o4)CC3)sc2c1` as the compound, how does the inhibition read?
**A.** 60.2% (active)

**Q.** Which inhibition does the source give for `CCOC(=O)c1cnc(-n2nc(C)cc2C)nc1Nc1cccc(C(C)=O)c1` here?
**A.** -12.3% (inactive)

**Q.** For `CCCCCN(C(=O)CCC(=O)OCCOc1ccc(OC)cc1)c1c(N)n(CCCC)c(=O)[nH]c1=O`, which inhibition is on record?
**A.** 8.8% (inactive)

**Q.** With `COc1ccc(N2CC(NS(=O)(=O)c3ccc4ccccc4c3)CC2=O)cc1` (stereo unspecified) as the compound, how does the inhibition read?
**A.** -4.61% (inactive)

**Q.** Which inhibition does the source give for `CCN(CC)c1ccc(S(=O)(=O)N2CCOCC2)cc1NC(=O)CSc1cccc[n+]1[O-]` here?
**A.** 5.13% (inactive)

**Q.** Which inhibition does the source give for `NC(=O)c1ccccc1NC(=O)c1ccccc1F` here?
**A.** -8.84% (inactive)

**Q.** With `CCN1CCN(c2ccc(S(=O)(=O)N3CCCCC3)cc2NC(=O)Cc2c(Cl)cccc2Cl)CC1` as the compound, how does the inhibition read?
**A.** 65.7% (active)

**Q.** Which inhibition does the source give for `Cc1cc(-c2ccccc2)n2nc(C)c(-c3ccccc3)c2n1` here?
**A.** 32.1% (inactive)

**Q.** Which inhibition does the source give for `CCN1C(=O)[C@H]2[C@@H](c3ccc(-c4ccc(F)cc4)cc3)N[C@@](Cc3ccccc3)(C(=O)OC)[C@H]2C1=O` here?
**A.** 41.5% (inactive)

**Q.** For `O=C(CSc1ncnc2c1oc1ccccc12)NC1CCCC1`, which inhibition is on record?
**A.** 9.78% (inactive)

**Q.** With `Cc1cc(C(=O)N/N=C/c2ccccc2[N+](=O)[O-])c(C)o1` as the compound, how does the inhibition read?
**A.** -0.35% (inactive)

**Q.** For `COc1ccc(CNc2ccc3c(c2)CCC3)cc1OC`, which inhibition is on record?
**A.** 65.6% (active)

**Q.** For `C=CCOc1ccc(/C=C/C(=O)OCC(=O)NCC2CCCO2)cc1` (stereo unspecified), which inhibition is on record?
**A.** -9.89% (inactive)

**Q.** With `CC(=O)c1ccc(S(=O)(=O)N2CCC3(CC2)OCCO3)cc1` as the compound, how does the inhibition read?
**A.** 4.17% (inactive)

**Q.** Which inhibition does the source give for `Fc1ccccc1N=C1Nc2cccc3cccc1c23` here?
**A.** -4.12% (inactive)

**Q.** Which inhibition does the source give for `COc1ccc(C(CNC(=O)c2ccc(S(=O)(=O)Nc3ccccc3C)cc2)N2CCOCC2)cc1` (stereo unspecified) here?
**A.** -0.159% (inactive)

**Q.** Which inhibition does the source give for `N#Cc1c(/N=C/N2CCCC2)oc(-c2ccccc2)c1-c1ccccc1` here?
**A.** 37.2% (inactive)

**Q.** Which inhibition does the source give for `COc1ccc(N2CCC(CNC(=S)Nc3c(C)cccc3C)C2)cc1` (stereo unspecified) here?
**A.** 55.3% (active)

**Q.** With `CC(=O)c1cc(CN2CCC(n3nccc3NC(=O)c3ccccc3Cl)CC2)cs1` as the compound, how does the inhibition read?
**A.** 9.08% (inactive)

**Q.** With `Cc1ccccc1NC(=O)C(C)OC(=O)CCC(=O)N(CC(C)C)c1c(N)n(CC(C)C)c(=O)[nH]c1=O` (stereo unspecified) as the compound, how does the inhibition read?
**A.** 0.843% (inactive)

**Q.** Which inhibition does the source give for `Cc1cccc(C(=O)OC(C)CN2CCN(C)CC2)c1` (stereo unspecified) here?
**A.** 56.8% (active)

**Q.** For `COc1ccc(-c2nc(CS(=O)(=O)CC(=O)NCc3cccc(Br)c3)c(C)o2)cc1`, which inhibition is on record?
**A.** -6.3% (inactive)

**Q.** With `CC(C)(C)N1C(=O)[C@H]2[C@@H](c3ccc(Br)cc3)N3C(=O)N(c4cccc(Cl)c4)C(=O)[C@@]3(C)[C@H]2C1=O` as the compound, how does the inhibition read?
**A.** -6.33% (inactive)

**Q.** For `Cc1nc(N2CCOCC2)c2c(C)c(C(=O)Nc3ccc(C(F)(F)F)cc3)sc2n1`, which inhibition is on record?
**A.** 68% (active)

**Q.** For `c1ccc(C2=Nc3cccc4cccc(c34)N2)cc1`, which inhibition is on record?
**A.** 7.49% (inactive)

**Q.** For `CCc1ccc(Oc2nc([N+](=O)[O-])nn2C)cc1`, which inhibition is on record?
**A.** 66.5% (active)

**Q.** For `CC(NC(=O)CSc1nc2c(cc1C#N)CN(C)CC2)c1ccccc1` (stereo unspecified), which inhibition is on record?
**A.** 1.88% (inactive)

**Q.** For `O=C(NCc1ccccc1)C1=C[C@H](C2CC2)C[C@H](OCc2ccc(CO)cc2)O1`, which inhibition is on record?
**A.** 15% (inactive)

**Q.** Which inhibition does the source give for `CC1CCN(c2ccc(-c3ccc(NC(=O)c4ccco4)cc3)nn2)CC1` here?
**A.** 6.55% (inactive)

**Q.** With `CN(C1CCS(=O)(=O)C1)S(=O)(=O)c1ccc2ccccc2c1` (stereo unspecified) as the compound, how does the inhibition read?
**A.** -3.79% (inactive)

**Q.** For `O=C(N/N=C/c1cccc(OC(=O)c2ccc([N+](=O)[O-])cc2)c1)c1cccnc1`, which inhibition is on record?
**A.** -36.5% (inactive)

**Q.** With `CCCCCCc1cc2cc(-c3nnc(-c4ccccc4)o3)c(=O)oc2cc1O` as the compound, how does the inhibition read?
**A.** 0.529% (inactive)

**Q.** For `O=C(CCN1CCN(C/C=C/c2ccccc2)CC1)Nc1cccc(F)c1`, which inhibition is on record?
**A.** 58.2% (active)

**Q.** Which inhibition does the source give for `FC(F)(F)c1ccc2c3n(nc2c1)CCN=C3c1ccc(Cl)cc1` here?
**A.** 1.67% (inactive)

**Q.** With `COc1ccc(N(CC(=O)Nc2cccc3ccccc23)S(C)(=O)=O)c(OC)c1` as the compound, how does the inhibition read?
**A.** -7.06% (inactive)

**Q.** With `CCOc1ccc(-c2cc(C(=O)N/N=C/c3ccc(O)cc3)c3ccccc3n2)cc1` as the compound, how does the inhibition read?
**A.** 18.7% (inactive)

**Q.** Which inhibition does the source give for `COc1ccccc1NC(=O)CN1CCN(S(=O)(=O)c2ccc(Br)cc2)CC1` here?
**A.** 8.31% (inactive)

**Q.** For `N#Cc1ccccc1NC(=O)COc1c(Br)cc(Br)c2cccnc12`, which inhibition is on record?
**A.** -12.8% (inactive)

**Q.** With `COc1ccc(C(=O)NCC2CCCN2S(=O)(=O)c2cccs2)cc1OC` (stereo unspecified) as the compound, how does the inhibition read?
**A.** -3.88% (inactive)

**Q.** With `Cc1ccc(Nc2c3c(nc4ccccc24)CCC3)cc1` as the compound, how does the inhibition read?
**A.** 39.2% (inactive)

**Q.** For `CC[C@@]12C(=O)N(c3ccccc3)C(=O)N1[C@H](c1ccc(Br)cc1)[C@@H]1C(=O)N(C(C)(C)C)C(=O)[C@@H]12`, which inhibition is on record?
**A.** 1.35% (inactive)

**Q.** With `CC(C)c1ccc(NC(=S)NNc2ccc(Cl)c(C(=O)O)c2)cc1` as the compound, how does the inhibition read?
**A.** 14.4% (inactive)

**Q.** With `CCN(C(=O)COC(=O)C1CCN(S(=O)(=O)c2ccc(C)c(C)c2)CC1)C1CCS(=O)(=O)C1` (stereo unspecified) as the compound, how does the inhibition read?
**A.** -2.19% (inactive)
